The values that follow come from ChEMBL document CHEMBL1155469, “Peptide nucleic acids conjugated to short basic peptides show improved pharmacokinetics and antisense activity in adipose tissue” (J Med Chem, 2010).

Each structure is given as a SMILES string. Activity calls are given as the source filed them. The rule behind the calls is not given here.

For data set [1], the system named is Mus musculus. The data set is described as follows: Toxicity in Balb/C mouse assessed as change in serum triglyceride levels at 10 to 40 mg/kg, ip administered thrice a week for 2 weeks measured 48 hrs after last dose. Also on record: dose 10-40 mg/kg, route intraperitoneal. The conditions noted are these: in vivo. It is filed as organism-based. In short, it runs like this: (§1)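 Male Balb/c mice, 6–8 wk, n=4/group, received compound i.p. in PBS (10 ul/g) 3x/wk for 2 wk. Body weight was monitored throughout. At 48 h after the last dose, mice were anesthetized with isoflurane and bled by cardiac puncture. Serum AST, ALT, BUN, bilirubin, glucose and triglycerides were compared with the saline group. ALT rise below 2x normal was counted as absent.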

Data set [2] has as its system Mus musculus. Kind of data set: Inhibition of PTEN expression in Balb/C mouse kidney at 10 to 40 mg/kg, ip administered thrice a week for 2 weeks measured 48 hrs after last dose.
Data set [3] has as its system Mus musculus. Kind of data set: Inhibition of PTEN expression in Balb/C mouse white adipose tissue assessed as reduction of full length transcript at 10 to 40 mg/kg, ip administered thrice a week for 2 weeks measured 48 hrs after last dose […]. It is filed as functional, organism-based.
Data set [4] relates to Mus musculus. Kind of data set: Toxicity in Balb/C mouse assessed as change in serum glucose levels at 10 to 40 mg/kg, ip administered thrice a week for 2 weeks measured 48 hrs after last dose. Format: organism-based. Also on record: dose 10-40 mg/kg, route intraperitoneal. The settings on record: in vivo. The gist of the method: as §1
Data set [5] is described as follows: Drug level in Balb/C mouse liver at 40 mg/kg, ip administered thrice a week for 2 weeks measured 48 hrs after last dose. Format: ADME, organism-based. More on the design: dose 40 mg/kg, route intraperitoneal. The settings on record: read-out: Drug uptake. The gist of the method:
(§2)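 Male Balb/c mice, 6–8 wk, n=4/group, dosed i.p. in PBS 3x/wk for 2 wk at 40 mg/kg and killed 48 h after the last dose. Liver, kidney and adipose tissue were homogenized in SDS extraction buffer and diluted to 0.2 mg tissue/mL. They were hybridized with a digoxigenin/biotin cutting probe, captured on NeutrAvidin, and digested with nuclease S1. Anti-digoxigenin-AP fluorescence was read and quantified against a 0.1–100 nM standard ladder, in quadruplicate.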

Data set [6] is described as follows: Drug level in Balb/C mouse kidney at 40 mg/kg, ip administered thrice a week for 2 weeks measured 48 hrs after last dose. Format: ADME, organism-based. More on the design: dose 40 mg/kg, route intraperitoneal. The conditions noted are these: read-out: Drug uptake. In short, it runs like this: as §2
Data set [7] in a line: Drug level in Balb/C mouse adipose tissue at 40 mg/kg, ip administered thrice a week for 2 weeks measured 48 hrs after last dose. Format: ADME, organism-based. Also on record: dose 40 mg/kg, route intraperitoneal. The conditions noted are these: read-out: Drug uptake. The gist of the method: as §2
Data set [8] deals with Mus musculus. The data set is described as follows: Toxicity in Balb/C mouse assessed as change in serum ALT levels at 10 to 40 mg/kg, ip administered thrice a week for 2 weeks measured 48 hrs after last dose. Format: organism-based. More on the design: dose 10-40 mg/kg, route intraperitoneal. The settings on record: in vivo. In short, it runs like this:
as §1

The subject of data set [9] is Mus musculus. The data set is described as follows: Toxicity in Balb/C mouse assessed as change in body weight at 10 to 40 mg/kg, ip administered thrice a week for 2 weeks measured 48 hrs after last dose. Format: organism-based. Also on record: dose 10-40 mg/kg, route intraperitoneal. The conditions noted are these: in vivo. The gist of the method:
as §1

Data set [10] deals with Mus musculus. Kind of data set: Toxicity in Balb/C mouse assessed as change in serum AST levels at 10 to 40 mg/kg, ip administered thrice a week for 2 weeks measured 48 hrs after last dose. More on the design: dose 10-40 mg/kg, route intraperitoneal. It is filed as organism-based. The conditions noted are these: in vivo. In short, it runs like this: as §1
Data set [11] deals with Mus musculus. Kind of data set: Toxicity in Balb/C mouse assessed as change in blood urea nitrogen levels at 10 to 40 mg/kg, ip administered thrice a week for 2 weeks measured 48 hrs after last dose. It is filed as organism-based. Also on record: dose 10-40 mg/kg, route intraperitoneal. The settings on record: in vivo. The gist of the method:
as §1

The subject of data set [12] is Mus musculus. Kind of data set: Inhibition of PTEN expression in Balb/C mouse liver at 10 to 40 mg/kg, ip administered thrice a week for 2 weeks measured 48 hrs after last dose by Western blot analysis. It is filed as functional, organism-based. In short, it runs like this:
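Male Balb/c mice, 6–8 wk, n=4/group, dosed i.p. in PBS 3x/wk for 2 wk and killed 48 h after the last dose. Tissue was homogenized in RIPA buffer with protease inhibitors, and protein was measured by Lowry assay. Lysates were run on 10% PAGE and blotted to PVDF. Blots were probed with rabbit anti-PTEN (1:1000) and HRP anti-rabbit (1:2500), with ECL detection.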
Background: In western blotting, separated proteins are transferred to a membrane and probed.

Data set [13] deals with Mus musculus. The data set is described as follows: Toxicity in Balb/C mouse assessed as change in serum bilirubin levels at 10 to 40 mg/kg, ip administered thrice a week for 2 weeks measured 48 hrs after last dose. The settings on record: in vivo. It is filed as organism-based. More on the design: dose 10-40 mg/kg, route intraperitoneal. In short, it runs like this:
as §1

In data set [14] the test system is Mus musculus. The data set is described as follows: Inhibition of IR expression in Balb/C mouse liver assessed as upregulation of IR-A transcript at 6.0 umol/kg, ip administered thrice a week for 2 weeks measured 48 hrs after last dose by quantitative RT-PCR analysis.
In data set [15] the test system is Mus musculus. The data set is described as follows: Inhibition of IR expression in Balb/C mouse kidney assessed as reduction in IR-B transcript at 6.0 umol/kg, ip administered thrice a week for 2 weeks measured 48 hrs after last dose […]. Format: functional, organism-based. The gist of the method:
(§3)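 Male Balb/c mice, n=4 per group, dosed i.p. in PBS and sacrificed 48 h after last dose. Liver, kidney and adipose tissue homogenised at once in 4 M guanidine isothiocyanate, 25 mM EDTA, 50 mM Tris-HCl pH 6. RNA purified on columns and run by fluorescence-based quantitative RT-PCR. Target transcript levels normalised to cyclophilin A and expressed relative to saline-treated controls.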

The subject of data set [16] is Mus musculus. The data set is described as follows: Inhibition of IR expression in Balb/C mouse kidney assessed as upregulation of IR-A transcript at 6.0 umol/kg, ip administered thrice a week for 2 weeks measured 48 hrs after last dose […]. Format: functional, organism-based. In short, it runs like this:
as §3

Data set [17] concerns Mus musculus. Kind of data set: Inhibition of IR expression in Balb/C mouse kidney assessed as upregulation of IR-A transcript at 1.5 umol/kg, ip administered thrice a week for 2 weeks measured 48 hrs after last dose […]. It is filed as functional, organism-based. The gist of the method:
as §3

Data set [18] concerns Mus musculus. Kind of data set: Inhibition of IR expression in Balb/C mouse adipose tissue assessed as reduction in IR-B transcript at 6.0 umol/kg, ip administered thrice a week for 2 weeks measured 48 hrs after last dose […]. Format: functional. Also on record: scale not given: the % may be the effect or the level left. In short, it runs like this: as §3

Data set [19] concerns Mus musculus. Kind of data set: Acute toxicity in Balb/C mouse assessed as change in liver weight at 1.5 to 6.0 umol/kg, ip administered thrice a week for 2 weeks measured 48 hrs after last dose. It is filed as organism-based. The conditions noted are these: in vivo. The gist of the method:
(§4)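 Male Balb/c mice aged 6–8 weeks, n=4 per group, dosed i.p. with compound suspended in PBS and filter sterilized, 10 ul/g body weight. Body weight tracked throughout the live phase. Under isoflurane anaesthesia, terminal cardiac-puncture bleed; serum taken for transaminases and other chemistries. Sacrifice by cervical dislocation 48 h after last dose, with liver and spleen weighed at necropsy. Kidneys examined by histopathology.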

Data set [20] concerns Mus musculus. The data set is described as follows: Acute toxicity in Balb/C mouse assessed as change in spleen weight at 1.5 to 6.0 umol/kg, ip administered thrice a week for 2 weeks measured 48 hrs after last dose. It is filed as organism-based. The settings on record: in vivo. In short, it runs like this:
as §4

The test system of data set [21] is Mus musculus. Kind of data set: Inhibition of IR expression in Balb/C mouse kidney assessed as reduction in IR-B transcript at 1.5 umol/kg, ip administered thrice a week for 2 weeks measured 48 hrs after last dose […]. Format: functional, organism-based. In short, it runs like this: as §3
Data set [22] concerns Mus musculus. The data set is described as follows: Acute toxicity in Balb/C mouse assessed as change in plasma chemistry at 1.5 to 6.0 umol/kg, ip administered thrice a week for 2 weeks measured 48 hrs after last dose. Format: organism-based. The conditions noted are these: in vivo. The gist of the method: as §4
Data set [23] deals with Mus musculus. The data set is described as follows: Acute toxicity in Balb/C mouse assessed as reduction in body weight at 10.5 umol/kg, ip administered thrice a week for 2 weeks measured 48 hrs after last dose. It is filed as organism-based. The conditions noted are these: in vivo. In short, it runs like this:
as §4

For data set [24], the system named is Mus musculus. The data set is described as follows: Inhibition of IR expression in Balb/C mouse adipose tissue assessed as upregulation of IR-A transcript at 6.0 umol/kg, ip administered thrice a week for 2 weeks measured 48 hrs after last dose by […]. It is filed as functional. More on the design: scale not given: the % may be the effect or the level left. In short, it runs like this: as §3

Data set [25] relates to Mus musculus. The data set is described as follows: Inhibition of IR expression in Balb/C mouse liver assessed as upregulation of IR-A transcript at 1.5 umol/kg, ip administered thrice a week for 2 weeks measured 48 hrs after last dose by quantitative RT-PCR analysis.
In data set [26] the test system is Mus musculus. Kind of data set: Acute toxicity in Balb/C mouse assessed as reduction in body weight at 1.5 to 6.0 umol/kg, ip administered thrice a week for 2 weeks measured 48 hrs after last dose. It is filed as organism-based. The conditions noted are these: in vivo. The gist of the method: as §4

As for `Cc1cn(CC(=O)N(CCNC(=O)CN(CCNC(=O)[C@H](CCCCN)N(CCNC(=O)[C@H](CCCCN)NC(=O)[C@@H](N)CCCCN)C(=O)Cn2cc(C)c(=O)[nH]c2=O)C(=O)Cn2ccc(N)nc2=O)CC(=O)NCCN(CC(=O)NCCN(CC(=O)NCCN(CC(=O)NCCN(CC(=O)NCCN(CC(=O)NCCN(CC(=O)NCCN(CC(=O)NCCN(CC(=O)NCCN(CC(=O)NCCN(CC(=O)NCCN(CC(=O)NCCN(CC(=O)NCCN(CC(=O)N[C@@H](CCCCN)C(N)=O)C(=O)Cn2cnc3c(N)ncnc32)C(=O)Cn2ccc(N)nc2=O)C(=O)Cn2cnc3c(N)ncnc32)C(=O)Cn2cc(C)c(=O)[nH]c2=O)C(=O)Cn2ccc(N)nc2=O)C(=O)Cn2cc(C)c(=O)[nH]c2=O)C(=O)Cn2cnc3c(N)ncnc32)C(=O)Cn2ccc(N)nc2=O)C(=O)Cn2cnc3c(N)ncnc32)C(=O)Cn2ccc(N)nc2=O)C(=O)Cn2cnc3c(=O)[nH]c(N)nc32)C(=O)Cn2cnc3c(N)ncnc32)C(=O)Cn2ccc(N)nc2=O)c(=O)[nH]c1=O`, the Activity entry in the data set with Mus musculus [1], in the data set on Mus musculus [4], in the data set on Mus musculus [8], with Mus musculus [9], in the data set on Mus musculus [10] and in the data set on Mus musculus [11] was “Non-toxic” throughout. Moreover, the Activity result in the data set on Mus musculus [13] is reported as “Non-toxic”. In addition, the inhibition entry in the data set with Mus musculus [2] and with Mus musculus [12] was “inactive” each time. Further, the result in the data set with Mus musculus [3] was inactive. Besides, the concentration at 48 h in [5] worked out at 28 µM; in data set [6], 355 µM; in data set [7] it was 4 µM.
Consider `Cc1cn(CC(=O)N(CCNC(=O)CN(CCNC(=O)CN(CCNC(=O)CN(CCNC(=O)CN(CCNC(=O)CN(CCNC(=O)CN(CCNC(=O)CN(CCNC(=O)[C@H](CCCCN)N(CCNC(=O)CN(CCNC(=O)CN(CCNC(=O)CN(CCNC(=O)[C@H](CCCCN)NC(=O)[C@H](CCCCN)NC(=O)[C@H](CCCCN)NC(=O)[C@H](CCCCN)NC(=O)[C@H](CCCCN)NC(=O)[C@H](CCCCN)NC(=O)[C@H](CCCCN)NC(=O)[C@@H](N)CCCCN)C(=O)Cn2cnc3c(N)ncnc32)C(=O)Cn2ccc(N)nc2=O)C(=O)Cn2ccc(N)nc2=O)C(=O)Cn2cc(C)c(=O)[nH]c2=O)C(=O)Cn2cnc3c(N)ncnc32)C(=O)Cn2ccc(N)nc2=O)C(=O)Cn2cc(C)c(=O)[nH]c2=O)C(=O)Cn2cnc3c(=O)[nH]c(N)nc32)C(=O)Cn2cc(C)c(=O)[nH]c2=O)C(=O)Cn2ccc(N)nc2=O)C(=O)Cn2ccc(N)nc2=O)CC(=O)NCCN(CC(=O)NCCN(CC(=O)NCCN(CC(=O)NCCN(CC(=O)NCCN(CC(=O)NCCN(CC(=O)NCCN(CC(=O)NCCN(CC(=O)N[C@@H](CCCCN)C(N)=O)C(=O)Cn2cnc3c(N)ncnc32)C(=O)Cn2ccc(N)nc2=O)C(=O)Cn2ccc(N)nc2=O)C(=O)Cn2cnc3c(N)ncnc32)C(=O)Cn2ccc(N)nc2=O)C(=O)Cn2cnc3c(=O)[nH]c(N)nc32)C(=O)Cn2cnc3c(=O)[nH]c(N)nc32)C(=O)Cn2ccc(N)nc2=O)c(=O)[nH]c1=O`, for which the result in the data set on Mus musculus [14], in the data set with Mus musculus [16], in the data set on Mus musculus [17] and in the data set with Mus musculus [25] was Active. The result in the data set on Mus musculus [15] and in the data set on Mus musculus [21] was inactive. The Activity with Mus musculus [18] is 50%; in the data set on Mus musculus [19], “Non-toxic”; in the data set with Mus musculus [20], “Non-toxic”; in the data set with Mus musculus [22], “Non-toxic”; with Mus musculus [23], “Toxic”; with Mus musculus [24] it was 200%. Moreover, the Activity result with Mus musculus [26] was “Non-toxic”.
